From ChEMBL document CHEMBL1139478, “Piperazinobenzopyranones and phenalkylaminobenzopyranones: potent inhibitors of breast cancer resistance protein (ABCG2)” (J Med Chem, 2005)

Tests used:
[1] = target: T1, Broad substrate specificity ATP-binding cassette transporter ABCG2 (Homo sapiens, UniProt Q9UNQ0); assay: Inhibition of BCRP expressed in mitoxantrone-resistant human HCT116 cells assessed as increase in mitoxantrone accumulation at 10 uM after 15 mins; assay type: cell-based; conditions: hct-116, 0.25 h
T1 sequence (Q9UNQ0 whole entry): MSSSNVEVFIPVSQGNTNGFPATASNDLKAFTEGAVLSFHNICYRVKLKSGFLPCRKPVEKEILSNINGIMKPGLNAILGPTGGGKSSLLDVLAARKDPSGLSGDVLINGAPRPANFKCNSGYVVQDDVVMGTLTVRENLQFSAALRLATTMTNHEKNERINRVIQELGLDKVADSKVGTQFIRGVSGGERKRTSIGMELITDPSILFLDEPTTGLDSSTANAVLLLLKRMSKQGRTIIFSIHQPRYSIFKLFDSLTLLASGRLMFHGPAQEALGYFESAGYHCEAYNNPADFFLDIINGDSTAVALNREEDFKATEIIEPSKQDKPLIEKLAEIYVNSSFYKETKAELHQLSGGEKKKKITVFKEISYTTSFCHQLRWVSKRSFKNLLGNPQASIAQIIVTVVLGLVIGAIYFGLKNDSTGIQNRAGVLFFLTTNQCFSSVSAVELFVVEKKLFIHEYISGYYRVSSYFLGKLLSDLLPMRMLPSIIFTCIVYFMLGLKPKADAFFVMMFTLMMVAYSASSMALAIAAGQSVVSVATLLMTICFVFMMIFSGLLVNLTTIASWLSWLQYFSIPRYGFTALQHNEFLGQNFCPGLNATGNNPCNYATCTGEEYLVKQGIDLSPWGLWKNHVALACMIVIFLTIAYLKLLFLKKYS
Outline: (§1)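 HCT116/R cells from ~90% confluent flasks, trypsinized, washed and resuspended at 10^6 cells/mL in serum-free RPMI. Preincubated 15 min at 37 °C with modulator (10 to 0.1 μM final, from 10 mM DMSO stock), then 3 μM mitoxantrone added for 30 min. Stopped with ice-cold PBS, washed; intracellular mitoxantrone by flow cytometry (488 nm excitation, 670 nm band-pass), mean fluorescence intensity in arbitrary units.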

[2] = Cytotoxicity against mitoxantrone-sensitive human HCT116 cells at 10 uM assessed as viable cells after 48 hrs; assay type: cell-based, HCT-116; conditions: read-out: Activity
Outline: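 HCT116/S cells exposed to compound at 10, 1 and 0.1 μM; cell cycle distribution (G0/G1, S, G2/M) and viability by flow cytometry after trypsin/spermine detergent buffer 10 min room temperature, trypsin inhibitor plus ribonuclease A 10 min, then PI 10 min, read immediately.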

[3] = target: T1, Broad substrate specificity ATP-binding cassette transporter ABCG2; assay: Inhibition of BCRP expressed in mitoxantrone-resistant human HCT116 cells assessed as increase in mitoxantrone accumulation at 1 uM after 15 mins; assay type: cell-based; conditions: hct-116, 0.25 h; outline: as §1
HCT-116 [4] = assay: Potentiation of mitoxantrone-induced cytotoxicity in mitoxantrone-resistant human HCT116 cells at 10 uM assessed as dead cells after 48 hrs by flow cytometry; assay type: cell-based; conditions: hct-116, 48 h
Outline: (§2)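 After 24 h attachment, HCT116/R medium replaced with fresh medium holding 1 μM mitoxantrone plus modulator (10, 1, 0.1 μM); 48 h at 37 °C, PBS washes. Dead cells by propidium iodide uptake (2 μg/mL) in unfixed cells, FSC/FL2 flow cytometry; apoptosis by annexin V-FITC/PI staining, 10 min room temperature, flow cytometry; viable, apoptotic and dead percentages reported.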

HCT-116 [5] = assay: Potentiation of mitoxantrone-induced cytotoxicity in mitoxantrone-resistant human HCT116 cells at 10 uM assessed as apoptotic cells after 48 hrs by flow cytometry; assay type: cell-based; conditions: hct-116, 48 h; outline: as §2

SMILES	Fluorescence intensity [1]	other results
CC(C)(C)OC(=O)N1CCN(C(=O)c2cc(=O)c3c(O)cccc3o2)CC1	179 a.u.	viability at 48 h, 10 µM [2]: 60%
CCCCCN1CCN(C(=O)c2cc(=O)c3c(O)cccc3o2)CC1	225 a.u.	
O=C(c1cc(=O)c2c(O)cccc2o1)N1CCN(CCO)CC1	72 a.u.	
O=C(c1cc(=O)c2c(O)cccc2o1)N1CCN(CC2CCCCC2)CC1	92 a.u.	
COc1ccc(CCNC(=O)c2cc(=O)c3c(O)cccc3o2)cc1OC	315 a.u.	Activity [3]: Active; viability at 48 h, 10 µM [2]: 60%
COc1ccc(CNC(=O)c2cc(=O)c3c(O)cccc3o2)cc1OC	197 a.u.	
CCCCN1CCN(C(=O)c2cc(=O)c3c(O)cccc3o2)CC1	223 a.u.	viability at 48 h, 10 µM [2]: 60%; Activity (HCT-116 [4]): 22%; Activity (HCT-116 [5]): 27%
CC(C)CN1CCN(C(=O)c2cc(=O)c3c(O)cccc3o2)CC1	92 a.u.	
O=C(c1cc(=O)c2c(O)cccc2o1)N1CCNCC1	86 a.u.	
CCCN1CCN(C(=O)c2cc(=O)c3c(O)cccc3o2)CC1	104 a.u.	
COc1ccc(CCNC(=O)c2cc(=O)c3c(O)cccc3o2)cc1	320 a.u.	Activity [3]: Active; Activity (HCT-116 [4]): 8%; Activity (HCT-116 [5]): 42%
O=C(NCCc1ccccc1)c1cc(=O)c2c(O)cccc2o1	282 a.u.	viability at 48 h, 10 µM [2]: 60%
CC(=O)N1CCN(C(=O)c2cc(=O)c3c(O)cccc3o2)CC1	112 a.u.	
CCN1CCN(C(=O)c2cc(=O)c3c(O)cccc3o2)CC1	108 a.u.	
COc1ccc2c3c([nH]c2c1)[C@H](C=C(C)C)N1C(=O)[C@@H]2CCCN2C(=O)[C@@H]1C3 [FUMITREMORGIN]	315 a.u.	
Cc1ccc(NC(=O)c2ccc(CN3CCN(C)CC3)cc2)cc1Nc1nccc(-c2cccnc2)n1 [IMATINIB]	334 a.u.	
